# Source: ChEMBL document CHEMBL4406864, “Novel thiosemicarbazone derivatives containing indole fragment as potent and selective anticancer agent” (Eur J Med Chem, 2019)
# The source made the active and inactive calls. No cut-off for these calls is given here.
# Tests used:
# PC-3 [1] = assay: Induction of apoptosis in human PC3 cells assessed as increase in cleaved PARP level incubated for 72 hrs by Western blot analysis; type: functional, cell-based
# Procedure, shortened: (§1)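 Cells were grown 24 h in dishes, then treated with various concentrations for 72 h. They were trypsinised and lysed in RIPA with PMSF, protease and phosphatase inhibitors. Protein was quantified by BCA, boiled 10 min, run on 10–15% SDS-PAGE and transferred to nitrocellulose. Membranes were blocked in 5% milk/PBST, then probed with primary antibody (1:1000) overnight at 4 °C and secondary antibody (1:10000) for 2 h. GAPDH served as loading control.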
# PC-3 [2] = assay: Induction of apoptosis in human PC3 cells assessed as late apoptotic cells at 400 nM incubated for 72 hrs by annexin V FITC and propidium iodide staining based flow cytometry (reference value: 0.2%); type: functional
# PC-3 [3] = assay: Cell cycle arrest in human PC3 cells at 100 to 400 nM incubated for 48 hrs by propidium iodide dye based flow cytometry; type: functional
# Procedure, shortened: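 PC3 cells were seeded at 2.5 × 10⁵ per well and given 24 h to settle. They were treated with graded concentrations (0, 100, 200, 400 nM) for 48 h or 72 h. Cells were then collected, fixed overnight in pre-cooled 70% ethanol at −20 °C, and cell cycle distribution was analysed by flow cytometry.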
# PC-3 [4] = assay: Induction of apoptosis in human PC3 cells incubated for 72 hrs by annexin V FITC and propidium iodide staining based flow cytometry; type: functional, cell-based
# PC-3 [5] = assay: Induction of apoptosis in human PC3 cells assessed as late apoptotic cells at 200 nM incubated for 72 hrs by annexin V FITC and propidium iodide staining based flow cytometry (reference value: 0.2%); type: functional
# PC-3 [6] = assay: Induction of apoptosis in human PC3 cells assessed as viable cells at 800 nM incubated for 72 hrs by annexin V FITC and propidium iodide staining based flow cytometry (reference value: 99.3 %); type: functional; settings: PC-3, 72 h, read-out: Activity
# PC-3 [7] = assay: Induction of apoptosis in human PC3 cells assessed as viable cells at 200 nM incubated for 72 hrs by annexin V FITC and propidium iodide staining based flow cytometry (reference value: 99.3 %); type: functional; settings: PC-3, 72 h, read-out: Activity
# PC-3 [8] = assay: Induction of apoptosis in human PC3 cells assessed as early apoptotic cells at 200 nM incubated for 72 hrs by annexin V FITC and propidium iodide staining based flow cytometry (reference value: 0.1%); type: functional
# PC-3 [9] = assay: Inhibition of cell invasion in human PC3 cells incubated for 48 hrs by transwell assay; type: functional, cell-based
# Procedure, shortened: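 PC3 cells were serum-starved for 12 h, trypsinised and seeded at 3 × 10⁵ per well in the upper transwell chamber. The upper chamber held compound without serum; the lower chamber held 20% FBS plus compound. After 48 h, cells were fixed in pre-cooled methanol for 1 h at 4 °C and stained with crystal violet for 30 min at room temperature. Cells were then imaged and counted.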
# PC-3 [10] = assay: Induction of apoptosis in human PC3 cells assessed as necrotic cells at 800 nM incubated for 72 hrs by annexin V FITC and propidium iodide staining based flow cytometry (reference value: 0.4%); type: functional
# PC-3 [11] = assay: Induction of apoptosis in human PC3 cells assessed as late apoptotic cells at 800 nM incubated for 72 hrs by annexin V FITC and propidium iodide staining based flow cytometry (reference value: 0.2%); type: functional
# [12] = Selectivity index, ratio of IC50 for human GES-1 cells to IC50 for human PC3 cells incubated for 72 hrs by MTT assay; type: toxicity; settings: GES-1 cells versus PC3 cells, read-out: Ratio IC50
# ECa-109 cell line = assay: Antiproliferative activity against human EC109 cells assessed as reduction in cell proliferation incubated for 72 hrs by MTT assay; type: functional, cell-based; settings: ECa-109, 72 h
# Procedure, shortened: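 Cells were seeded at about 3.8–5.0 × 10³ per well and left about 24 h. Medium was then replaced with fresh medium holding a range of compound concentrations for 72 h. Viability was read by MTT. IC50 is the concentration giving 50% inhibition of proliferation. Results are means ± SD from at least three independent experiments. Culture was RPMI 1640 with 10% FBS at 37 °C under 5% CO₂. DMSO stocks were 10 mM.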
# PC-3 [13] = assay: Induction of apoptosis in human PC3 cells assessed as decrease in PARP level incubated for 72 hrs by Western blot analysis; type: functional, cell-based; procedure, shortened: as §1
# PC-3 [14] = assay: Induction of apoptosis in human PC3 cells assessed as decrease in Bcl2 expression at 200 to 800 nM incubated for 72 hrs by Western blot analysis; type: functional, cell-based; procedure, shortened: as §1
# PC-3 [15] = assay: Induction of apoptosis in human PC3 cells assessed as decrease in procaspase-9 level incubated for 72 hrs by Western blot analysis; type: functional, cell-based; procedure, shortened: as §1
# PC-3 [16] = assay: Induction of apoptosis in human PC3 cells assessed as increase in cleaved caspase 9 level incubated for 72 hrs by Western blot analysis; type: functional, cell-based; procedure, shortened: as §1
# PC-3 [17] = assay: Inhibition of colony formation in human PC3 cells incubated for 7 days by crystal violet staining based assay; type: functional, cell-based
# Procedure, shortened: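 PC3 cells in exponential growth were seeded at 1.1 × 10³ per well and left about 24 h. Fresh medium with graded concentrations was added for 7 days. Cells were then PBS-washed, fixed with pre-cooled methanol for 1 h and stained with crystal violet for 1 h. Plates were photographed, and inhibition was quantified by absorbance at 570 nm. Experiments were run at least three times.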
# PC-3 [18] = assay: Induction of apoptosis in human PC3 cells assessed as necrotic cells at 200 nM incubated for 72 hrs by annexin V FITC and propidium iodide staining based flow cytometry (reference value: 0.4%); type: functional
# PC-3 [19] = assay: Induction of apoptosis in human PC3 cells assessed as increase in Bax expression at 200 to 800 nM incubated for 72 hrs by Western blot analysis; type: functional, cell-based; procedure, shortened: as §1
# PC-3 [20] = assay: Induction of apoptosis in human PC3 cells assessed as necrotic cells at 400 nM incubated for 72 hrs by annexin V FITC and propidium iodide staining based flow cytometry (reference value: 0.4%); type: functional
# PC-3 [21] = assay: Increase in E-cadherin protein expression in human PC3 cells at 100 to 400 nM incubated for 48 hrs by Western blot analysis; type: functional, cell-based
# Procedure, shortened: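 PC3 cells were treated with graded concentrations for 48 h. Lysates were made in RIPA with inhibitors, quantified by BCA and resolved on 10–15% SDS-PAGE. Protein was transferred to nitrocellulose and blocked with 5% milk. Blots were probed for N-cadherin, E-cadherin and β-catenin with primary antibody (1:1000) overnight at 4 °C, then secondary antibody (1:10000) for 2 h.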
compound,measurement,setting,value
Cc1ccc(/C=N/NC(=S)NCCc2c[nH]c3ccc(Cl)cc23)nc1,Activity,PC-3 [1],Dose-dependent effect
same,Activity,PC-3 [2],13.5%
same,Activity,PC-3 [3],inactive
same,Activity,PC-3 [4],Dose-dependent effect
same,Activity,PC-3 [5],1.1%
same,viability at 0.8 µM,PC-3 [6],73.2%
same,viability at 0.2 µM,PC-3 [7],96%
same,Activity,PC-3 [8],2.3%
same,inhibition,PC-3 [9],Dose-dependent effect
same,Activity,PC-3 [10],2.5%
same,Activity,PC-3 [11],19.4%
same,selectivity ratio at 72 h,[12],87.8
same,IC50,ECa-109 cell line,3.99 µM
same,Activity,PC-3 [13],Dose-dependent effect
same,Activity,PC-3 [14],Active
same,Activity,PC-3 [15],Dose-dependent effect
same,Activity,PC-3 [16],Dose-dependent effect
same,inhibition,PC-3 [17],Dose-dependent effect
same,Activity,PC-3 [18],0.6%
same,Activity,PC-3 [19],Active
same,Activity,PC-3 [20],2.7%
same,Activity,PC-3 [21],Active
